MIN6 prolif-1: inducers of beta-cell replication in MIN6 cells; 330,000 compounds, 0.29% hits; proliferation, % at 10 µM; AID 2380; MIN6 cells proliferation, ATPlite luminescence, 48 h; cells starved in 0.2% serum; 100% = growth in 10% serum;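 active = compounds whose signal lies at least 3.5 SD above the mean of all wells on their plate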;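 also: 0% = DMSO-treated cells in low-serum medium and 100% = 10% serum control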
UBC13 polyUb: blocks human UBC13 polyubiquitin chain formation. P61088. TR-FRET. inhibition, % at 20 µM. 330,000 compounds, 0.47% hits; in the data active = inhibition above about 45%, passing the limit was not always enough
MPTP inh: inhibitors of mitochondrial permeability transition pore; 360,000 compounds, 1.4% hits; isolated mouse mitochondria, Ca2+ swelling absorbance, 30 min; AID 602449; inhibition, % at 10 µM;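 active = inhibition of 50% or more, scaled per plate between neutral and stimulator controls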;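 also: 0% = DMSO wells given calcium and 100% = 1 mM EGTA wells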
Granule exo inh: blocks lytic granule exocytosis; TALL-104 LAMP-1 surface exposure, flow cytometry; cells stimulated with thapsigargin and PMA; 360,000 compounds, 0.66% hits; inhibition, % at 10 µM; AID 651702;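 active = inhibition above about 55%, limit read from the data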
Apaf-1 inh: inhibitors of human Apaf-1 apoptosome | reconstituted apoptosome caspase-3 activity, DEVD-Rh110 fluorescence | inhibition, % at 20 µM | 330,000 compounds, 0.71% hits | AID 489030; active = inhibition of at least 40% at 20 µM;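 also: plate controls were DMSO wells for no effect and DEVD-CHO caspase inhibitor wells for full effect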
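Material: reconstituted apoptosome with Apaf-1, cytochrome c, caspase-9, procaspase-3, dATP / Buffer or medium: pH 7.5 Hepes buffer with CHAPS, BSA, DTT / Also added: cytochrome c with DEVD-Rh110 / Schedule: compound with Apaf-1, dATP, procaspase-3 30 min, then 50 min reaction, room temperature / Technique: rhodamine 110 fluorescence at Ex 480/Em 540 nm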
hiPSC survival: enhancers of human iPSC single-cell survival; hiPSC single-cell survival, ATPlite luminescence; 100% = ROCK inhibitor wells, 0% = DMSO; survival enhancement, % at 20 µM; 360,000 compounds, 0.044% hits; in the data active = survival enhancement above about 18%;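 also: cells exposed to compounds for 16 hours before the ATP read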
MIN6 prolif-2: MIN6 beta-cell replication induction, confirmed. 920 tested, under 10 active. proliferation increase, % at 50 µM. AID 463095. MIN6 beta-cell proliferation, ATPlite luminescence, 48 h; cells kept in 0.2% serum; scaled between 0.2% and 10% serum. shares compounds with MIN6 prolif-1;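 active = proliferation increase above 40% at any of the four tested concentrations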
Active calls of the source: *; x = no result shown. Shown are actives, neighbours in structure and some others; about 3% of the full set was active somewhere.

SMILES	MIN6 prolif-1	UBC13 polyUb	MPTP inh	Granule exo inh	Apaf-1 inh	hiPSC survival	MIN6 prolif-2
COCCn1c(SCC(=O)NCc2ccccc2)nc2ccccc21	0	3	1	14	7	1	x
COc1ccc(NC(=O)C2Cc3c(-c4ccc(Cl)cc4)ccnc3O2)cn1 (configuration not stated)	x	x	1	-2	x	1	x
CCO[C@H]1c2c(ccc3ccc(=O)oc23)OC(C)(C)[C@H]1O	-1	18	-2	-5	-2	-1	x
Cc1ccc(C(=O)Nc2ccc(C(=O)/C=C/c3cccs3)cc2)cc1	-2	0	9	0	11	-2	x
Cc1cccc(-c2n[nH]c(=S)n2Cc2ccccc2)c1	6.3*	13	-6	2	6	0	-4
CCCN(C(=O)c1ccco1)c1nnc(-c2ccncc2)s1	-2	-3	-7	4	10	5	x
COc1ccccc1N(CC(=O)NCCSc1ccccn1)S(=O)(=O)c1ccccc1	19*	8	2	23	3	0	-2
CC(=Nc1ccccc1)C1=C(O)C(Cc2ccccc2)NC1=O (configuration not stated)	x	x	0	10	x	-1	x
COC(=O)c1ccsc1NC(=O)c1ccco1	11*	17	1	0	-2	0	6
COc1ccc(CCC(=O)OCC(=O)NCc2ccc(OC)c(OC)c2)cc1OC	9.2*	-1	0	-1	0	-2	2
CCN1CCN(c2nc(Nc3ccc(C)c(C)c3)nc(N)c2[N+](=O)[O-])CC1	0.0*	5	40	3	-5	0	-6
Cc1ccc(-c2nc3ccccc3c(=O)n2CCCN2CCOCC2)cc1	-5	-6	0	2	13	4	x
CN1/C(=C\C=C(/C#N)C(=O)Nc2ccc(Cl)cc2)C(C)(C)c2ccccc21	-3	-20	11	7	9	3	x
CCn1nc(NC(=O)c2cccs2)c2cc3ccccc3nc21	8.2*	6	1	-3	0	0	-6
CCCCN(C(=O)c1cc2c(s1)CCCCC2)c1c(N)n(CC(C)C)c(=O)[nH]c1=O	2	-4	-1	8	7	0	x
CCN(CC)CCNC(=O)c1ccc(NC(=O)Cc2ccc(OC)c(S(=O)(=O)N3CCOCC3)c2)cc1	x	x	0	14	x	3	x
CCOC(=O)C(CC)Sc1nc2c(c(=O)[nH]c(=O)n2C)n1C/C=C(/C)Cl (configuration not stated)	5.4*	0	1	9	3	0	-6
CC(C)CNC(=O)Nc1ccc(F)c(Cl)c1	2	8	36	-5	-18	-2	x
CCN1C(=O)/C(=C/c2ccc(C)o2)N(C)C1=S	0.0*	0	7	58*	-8	1	-1
COc1cc2nc(Cl)nc(N3CCCCC3)c2cc1OC	7.6*	15	-1	0	2	-2	-3
CC(C)[C@H](NS(=O)(=O)c1ccccc1)C(=O)OCC(=O)Nc1ccc2c(c1)OCO2	4.6*	6	-1	2	-3	-1	0
Cc1ccsc1C(=O)N1CCCCCC1(C)C(=O)NCC(C)C (configuration not stated)	x	x	1	-2	x	-2	x
CCn1c(=O)n(CC)c2cc(N3CCCC3)c(NC(=O)c3cccc(OC)c3)cc21	17*	1	1	0	8	1	-6
COc1ccccc1N(C(=O)c1ccco1)C(C(=O)NC1CCCC1)c1cccs1 (configuration not stated)	0.0*	3	-2	-1	7	0	-1
O=C(NNC(=O)c1ccccn1)c1cccc([N+](=O)[O-])c1	-5	15	-1	4	-12	1	x
SMILES	MIN6 prolif-1	UBC13 polyUb	MPTP inh	Granule exo inh	Apaf-1 inh	hiPSC survival	MIN6 prolif-2
O=C(NC1CCCCC1)C1CCC(=O)N(C2CC2)C1 (configuration not stated)	11*	8	-1	0	-3	0	-1
Cc1ccc(CN2CC(C(=O)NCC(=O)Nc3c(C)cccc3C)CC2=O)cc1 (configuration not stated)	-2	1	1	-14	-1	0	x
CCCN1Cc2cccc(C(=O)Nc3ccc4c(c3)OCO4)c2C1=O	11*	6	1	30	9	4	0
Cc1ccsc1/C=N/NC(=O)CNC(=O)c1cccc([N+](=O)[O-])c1C	8.1*	-7	1	-3	3	0	-2
Nc1ncnc(N2CCc3ccccc32)c1[N+](=O)[O-]	20*	1	0	-1	0	0	9
CCOC(=O)C[C@@H]1OC[C@H](C)N1S(=O)(=O)c1ccc(C)cc1	x	x	1	-3	x	x	x
COc1ccc(OC)c(N=c2ssnc2Cl)c1	-6	-3	0	7	23	-1	x
COc1ccccc1CNC(=O)CSc1ccc(-c2cccs2)nn1	7.8*	-10	-1	-1	2	2	-2
C=CCOn1c(C)c(C(C)=O)c2c3no[n+]([O-])c3ccc21	7.6*	0	1	0	7	2	4
COC(=O)c1sccc1NC(=O)c1c(Cl)cnn1C	9.0*	12	2	-1	4	1	1
CN(C)C(/C=C/Nc1cccc([N+](=O)[O-])c1)=C(C#N)C#N	8.1*	-2	-2	-1	-6	-1	1
COc1ccc2[nH]c3c(c2c1)CC(C)NC3=O (configuration not stated)	7.3*	1	0	-4	-4	0	4
c1cnc2ccc(-n3ccnc3)cc2c1	x	x	-1	2	x	5	x
COc1ccc(C(=O)Nc2ccc(C(=O)N3CCC(C)CC3)cc2)cc1OC	3	1	-1	6	6	0	x
O=S(=O)(c1ccccc1Cl)N1CCCC(c2nc(-c3cccnc3)no2)C1 (configuration not stated)	7.4*	-6	0	-5	0	0	-4
CCOC(=O)c1c(C)[nH]c(C)c1C(=O)CSc1nnnn1-c1ccccc1	5.5*	10	5	5	4	1	3
COCCOC(=O)c1c(C)oc2ccc(NS(=O)(=O)c3ccccc3)cc12	5.0*	14	3	-2	-4	0	-6
C[C@H](CO)N1C[C@H](C)[C@@H](CN(C)Cc2ccc(C(=O)O)cc2)Oc2ccc(NS(=O)(=O)c3cn(C)cn3)cc2C1=O	2	5	-1	-4	-1	1	x
C=CCCC(=O)Nc1nc(C)c(-c2csc(Nc3ccccc3OC)n2)s1	-7	-10	-1	4	-2	4	x
CCOc1ccccc1NC(=O)COC(=O)C1COc2ccccc2O1 (configuration not stated)	x	x	1	0	x	-2	x
COc1ccccc1C(=O)NCC(C)(C)CN=C1NS(=O)(=O)c2ccccc21	6.6*	2	-2	13	-7	1	-2
Nc1ccc(-c2nnnn2-c2ccc(N)cc2)cc1	5.3*	6	0	-4	-8	0	-3

Screening results from PubChem.
